Measurements from article PMC9401512 (Clinical Cancer Research, 2021).
Marks after values point to notes of the source that are not given here.

Columns and labels:
[1] = system: adults with ER-positive breast cancer; assay: Dose-limiting toxicities in the first 28-day treatment cycle; type: in vivo, human
[2] = LSZ102 clinical pharmacokinetics; type: in vivo, human
[3] = cited from earlier work
[4] = system: adults with ER-positive breast cancer; assay: Adverse events, serious AEs, deaths, discontinuations; type: in vivo, human
How it was run: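 Open-label phase I/Ib escalation in adults with ER-positive advanced breast cancer. Oral test compound was given once or twice daily, alone or with one of two partner agents, in continuous 28-day cycles. AEs were defined and graded per CTCAE v4.03. The safety set was treated participants with ≥1 valid postbaseline safety assessment. Fed/fasted data were pooled.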

ER protein = assay: Paired biopsy ER protein by IHC; type: in vivo, human; details: cycle 1 day 15, single agent
[5] = system: ER-positive breast cancer; assay: Investigator-assessed clinical response; type: in vivo, human
How it was run: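 Local investigator assessed response per RECIST v1.1 in all participants receiving ≥1 dose. ORR = confirmed CR+PR. CBR = CR+PR plus SD or non-CR/non-PD maintained ≥24 weeks. PFS was estimated by Kaplan–Meier. Data were grouped by total daily dose, pooling fed, fasted and food-independent dosing.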

CC(F)(F)c1cc(F)ccc1-c1sc2cc(O)ccc2c1Oc1ccc(/C=C/C(=O)O)cc1 [LSZ102]
DLT: ALT increased, participants ([1]; 450 mg QD): 1^b
DLT: AST increased, participants ([1]; 450 mg QD): 1^b
DLT: Vomiting, participants ([1]; 600 mg QD): 1
DLT: Diarrhea, participants ([1]; 900 mg QD): 2
DLTs, participants ([1]; first 28-day cycle, whole arm): 5%
Recommended dose for expansion: LSZ102 dose ([1]; in vivo): 450 mg once daily
Participants with ≥ 1 DLT, n (%) ([1]; total daily dose 200 mg, QD (n = 4)): 0 n (%)
Participants with ≥ 1 DLT, n (%) ([1]; total daily dose 400 mg, BID (n = 3)): 0 n (%)
Participants with ≥ 1 DLT, n (%) ([1]; total daily dose 400 mg, QD (n = 6)): 0 n (%)
Participants with ≥ 1 DLT, n (%) ([1]; total daily dose 450 mg, BID (n = 5)): 0 n (%)
Participants with ≥ 1 DLT, n (%) ([1]; total daily dose 600 mg (n = 28), QD (n = 23)): 1 (3.6) n (%)
Participants with ≥ 1 DLT, n (%) ([1]; total daily dose 600 mg, BID (n = 5)): 0 n (%)
Participants with ≥ 1 DLT, n (%) ([1]; total daily dose 900 mg, QD (n = 6)): 2 (33.3) n (%)
Time to Cmax ([2]; discussion summary): approximately 2 hours
Median time to maximum concentration (Cmax) ([2]; fasted conditions): 2 to 3 h
Increase in LSZ102 exposure with a high-fat high-calorie meal [3]: ~2 fold
Discontinuations from study treatment: Adverse event, n (%) ([4]; in vivo): 2 (2.6) n (%)
Discontinuations from study treatment: Death, n (%) ([4]; in vivo): 0 n (%)
Deaths on treatment or within 30 days from the last dose, number ([4]; whole arm): 5
Participants with treatment-related serious AEs, number ([4]; whole arm): 1
Biopsy ER H-score change from screening (ER protein): trend toward dose-dependent ER degradation
Discontinuations from study treatment: Progressive disease, n (%) ([5]; human, in vivo): 71 (91.0) n (%)
Clinical benefit rate (CBR) ([5]; whole arm): 7.8%
Objective response rate (ORR) ([5]; whole arm): 1.3%
